In one assay the target is D(1A) dopamine receptor (Homo sapiens, UniProt P21728). Kind of assay: The compound was tested for binding affinity against human Dopamine receptor D1.
The target in assay [1] is Serotonin 4 (5-HT4) receptor (Sus scrofa, UniProt Q6Q253). Nature of the assay: The compound was tested for binding affinity against 5-hydroxytryptamine 4 receptor.
For a further assay, the target named is Histamine H1 receptor (Rattus norvegicus, UniProt P31390). Kind of assay: The compound was tested for binding affinity against H1 receptor.
Chain of Histamine H1 receptor (P31390 whole entry): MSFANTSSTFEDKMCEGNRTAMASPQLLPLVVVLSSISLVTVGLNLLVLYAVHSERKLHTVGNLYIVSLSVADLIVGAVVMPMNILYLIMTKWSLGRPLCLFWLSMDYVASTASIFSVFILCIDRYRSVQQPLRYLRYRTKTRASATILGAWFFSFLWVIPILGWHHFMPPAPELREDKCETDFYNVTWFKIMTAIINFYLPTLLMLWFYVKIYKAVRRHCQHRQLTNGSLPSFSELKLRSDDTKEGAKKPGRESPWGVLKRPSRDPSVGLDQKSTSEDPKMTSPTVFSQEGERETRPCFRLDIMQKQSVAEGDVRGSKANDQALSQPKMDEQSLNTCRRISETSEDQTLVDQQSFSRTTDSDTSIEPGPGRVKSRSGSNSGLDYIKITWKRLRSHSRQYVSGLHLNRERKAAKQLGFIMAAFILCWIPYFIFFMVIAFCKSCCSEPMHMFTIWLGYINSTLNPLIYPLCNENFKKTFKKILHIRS
A further assay has as its target D(2) dopamine receptor (Homo sapiens, UniProt P14416). Nature of the assay: The compound was tested for binding affinity against human Dopamine receptor D2L.
Assay [2] concerns the target T1, Adrenergic receptor alpha-1 (Homo sapiens, UniProt P35348+P25100+P35368).
T1 sequence (P35348 whole entry): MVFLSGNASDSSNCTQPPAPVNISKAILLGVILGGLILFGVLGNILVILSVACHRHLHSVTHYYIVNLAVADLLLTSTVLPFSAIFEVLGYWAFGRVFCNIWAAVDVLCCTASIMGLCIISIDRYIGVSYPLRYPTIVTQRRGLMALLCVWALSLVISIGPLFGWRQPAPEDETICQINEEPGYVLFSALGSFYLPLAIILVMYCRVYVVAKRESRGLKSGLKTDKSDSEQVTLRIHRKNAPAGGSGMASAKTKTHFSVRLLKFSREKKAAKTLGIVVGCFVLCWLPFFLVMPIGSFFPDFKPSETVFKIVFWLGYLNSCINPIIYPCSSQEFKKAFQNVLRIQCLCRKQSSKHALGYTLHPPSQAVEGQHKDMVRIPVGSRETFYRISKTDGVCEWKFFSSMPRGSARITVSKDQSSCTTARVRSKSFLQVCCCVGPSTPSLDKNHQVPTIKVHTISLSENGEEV
T1 sequence (P25100 whole entry): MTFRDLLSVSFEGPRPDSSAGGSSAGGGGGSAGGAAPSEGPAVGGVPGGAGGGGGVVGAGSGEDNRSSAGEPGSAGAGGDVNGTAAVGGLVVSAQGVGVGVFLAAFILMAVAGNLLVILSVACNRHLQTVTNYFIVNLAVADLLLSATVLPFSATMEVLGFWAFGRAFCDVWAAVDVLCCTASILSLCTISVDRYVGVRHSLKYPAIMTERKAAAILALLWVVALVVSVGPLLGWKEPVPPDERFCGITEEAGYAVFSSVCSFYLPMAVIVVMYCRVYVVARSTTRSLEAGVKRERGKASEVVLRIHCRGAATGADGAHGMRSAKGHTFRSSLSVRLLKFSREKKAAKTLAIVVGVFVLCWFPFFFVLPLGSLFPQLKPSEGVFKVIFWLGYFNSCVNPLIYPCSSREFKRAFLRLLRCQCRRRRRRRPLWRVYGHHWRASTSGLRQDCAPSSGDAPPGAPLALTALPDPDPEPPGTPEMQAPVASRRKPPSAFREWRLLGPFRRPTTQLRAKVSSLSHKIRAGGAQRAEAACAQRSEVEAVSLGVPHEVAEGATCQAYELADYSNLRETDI
T1 sequence (P35368 whole entry): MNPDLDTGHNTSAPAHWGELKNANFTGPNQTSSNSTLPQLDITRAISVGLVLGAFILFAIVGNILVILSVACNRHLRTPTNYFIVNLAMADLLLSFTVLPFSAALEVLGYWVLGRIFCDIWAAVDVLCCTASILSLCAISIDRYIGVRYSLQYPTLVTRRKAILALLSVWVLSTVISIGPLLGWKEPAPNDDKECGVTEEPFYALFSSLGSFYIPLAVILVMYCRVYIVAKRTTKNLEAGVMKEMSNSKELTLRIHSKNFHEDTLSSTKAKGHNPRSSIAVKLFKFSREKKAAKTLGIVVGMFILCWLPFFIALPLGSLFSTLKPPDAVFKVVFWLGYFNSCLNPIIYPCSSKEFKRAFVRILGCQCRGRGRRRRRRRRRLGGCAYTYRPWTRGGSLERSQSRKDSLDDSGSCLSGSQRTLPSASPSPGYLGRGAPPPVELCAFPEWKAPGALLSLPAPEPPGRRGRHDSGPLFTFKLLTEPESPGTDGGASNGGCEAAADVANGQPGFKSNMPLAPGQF
Kind of assay: Binding affinity towards Alpha-1 adrenergic receptor in human cortex membranes. The class given is cell membranes.

The target of assay [3] is T1, Adrenergic receptor alpha-1. Kind of assay: The compound was tested for binding affinity against human Alpha-1 adrenergic receptor. The class given is protein assay. The method, boiled down:
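Postmortem human cortex membranes, stored at −80 °C, assayed in 50 mM Tris-HCl pH 7.6. Incubated with 0.1 nM [3H]prazosin for 30 min at 30 °C, test agent at 10^-6 M or 10 concentrations; 5 μM phentolamine for nonspecific binding. IC50 by curve fitting, converted to Ki (Cheng–Prusoff).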

Assay [4] has as its target 5-hydroxytryptamine receptor 6 (Rattus norvegicus, UniProt P31388). Kind of assay: The compound was tested for binding affinity against 5-hydroxytryptamine 6 receptor.
Another assay deals with D(3) dopamine receptor (Homo sapiens, UniProt P35462). Kind of assay: The compound was tested for binding affinity against human Dopamine receptor D3.
Chain of D(3) dopamine receptor (P35462 whole entry): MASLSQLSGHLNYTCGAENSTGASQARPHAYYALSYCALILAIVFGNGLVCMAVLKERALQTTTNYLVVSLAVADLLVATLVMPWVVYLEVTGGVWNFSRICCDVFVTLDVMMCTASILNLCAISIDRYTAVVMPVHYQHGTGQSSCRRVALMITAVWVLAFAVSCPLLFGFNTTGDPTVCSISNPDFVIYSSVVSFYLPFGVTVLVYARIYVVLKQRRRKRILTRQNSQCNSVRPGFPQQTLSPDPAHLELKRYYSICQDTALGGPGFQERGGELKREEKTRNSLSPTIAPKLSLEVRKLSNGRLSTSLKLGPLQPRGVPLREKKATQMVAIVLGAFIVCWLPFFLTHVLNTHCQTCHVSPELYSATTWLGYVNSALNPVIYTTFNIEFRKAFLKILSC
Another assay has as its target D(1B) dopamine receptor (Homo sapiens, UniProt P21918). Nature of the assay: The compound was tested for binding affinity against human Dopamine receptor D5.
Assay [5] has as its target 5-hydroxytryptamine receptor 2A (Rattus norvegicus, UniProt P14842). Nature of the assay: The compound was tested for binding affinity against 5-hydroxytryptamine 2A receptor.
Assay [6] in a line: The compound was tested for binding affinity against MCB receptor.
The next assay has as its system Rattus norvegicus. Nature of the assay: The compound was tested in vivo for induction of catalepsy in rat after ip administration. Format: functional. A digest of the protocol: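 Male rats (130–190 g), groups of five, injected ip with compound solution (1 mL/kg). Catalepsy assessed at three times by placing each paw on a 45 mm rubber bung; a paw held 15 s scores 1 (group maximum 20 = 100%). ED50 from percent catalepsy at the final reading, by adapted Litchfield–Wilcoxon.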

Assay [7] addresses T2, 5-hydroxytryptamine receptor 1A (Homo sapiens, UniProt P08908).
T2 sequence (P08908 whole entry): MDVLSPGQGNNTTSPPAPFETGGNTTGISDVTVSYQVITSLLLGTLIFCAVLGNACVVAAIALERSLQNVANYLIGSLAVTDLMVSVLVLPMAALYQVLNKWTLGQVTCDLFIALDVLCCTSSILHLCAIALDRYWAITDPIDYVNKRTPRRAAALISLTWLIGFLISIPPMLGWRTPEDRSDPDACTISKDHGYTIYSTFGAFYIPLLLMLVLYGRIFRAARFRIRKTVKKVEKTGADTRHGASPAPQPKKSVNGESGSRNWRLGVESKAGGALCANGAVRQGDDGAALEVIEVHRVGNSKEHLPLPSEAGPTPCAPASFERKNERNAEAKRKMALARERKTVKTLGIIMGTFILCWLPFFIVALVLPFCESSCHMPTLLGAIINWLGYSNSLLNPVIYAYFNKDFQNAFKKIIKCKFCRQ
Nature of the assay: The compound was tested for binding affinity against 5-hydroxytryptamine 1A receptor receptor.

Chain of 5-hydroxytryptamine receptor 6 (P31388 whole entry): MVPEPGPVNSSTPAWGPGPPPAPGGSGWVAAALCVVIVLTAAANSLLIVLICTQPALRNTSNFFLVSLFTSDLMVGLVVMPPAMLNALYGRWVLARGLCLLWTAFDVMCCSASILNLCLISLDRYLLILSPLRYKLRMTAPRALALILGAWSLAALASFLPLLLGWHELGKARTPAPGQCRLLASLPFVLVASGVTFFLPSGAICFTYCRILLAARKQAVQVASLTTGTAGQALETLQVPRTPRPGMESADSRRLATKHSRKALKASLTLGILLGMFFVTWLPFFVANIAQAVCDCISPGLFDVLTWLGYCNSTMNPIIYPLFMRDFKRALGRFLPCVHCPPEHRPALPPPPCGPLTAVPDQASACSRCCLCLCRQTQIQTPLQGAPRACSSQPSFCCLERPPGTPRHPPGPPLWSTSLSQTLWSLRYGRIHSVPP
Chain of 5-hydroxytryptamine receptor 2A (P14842 whole entry): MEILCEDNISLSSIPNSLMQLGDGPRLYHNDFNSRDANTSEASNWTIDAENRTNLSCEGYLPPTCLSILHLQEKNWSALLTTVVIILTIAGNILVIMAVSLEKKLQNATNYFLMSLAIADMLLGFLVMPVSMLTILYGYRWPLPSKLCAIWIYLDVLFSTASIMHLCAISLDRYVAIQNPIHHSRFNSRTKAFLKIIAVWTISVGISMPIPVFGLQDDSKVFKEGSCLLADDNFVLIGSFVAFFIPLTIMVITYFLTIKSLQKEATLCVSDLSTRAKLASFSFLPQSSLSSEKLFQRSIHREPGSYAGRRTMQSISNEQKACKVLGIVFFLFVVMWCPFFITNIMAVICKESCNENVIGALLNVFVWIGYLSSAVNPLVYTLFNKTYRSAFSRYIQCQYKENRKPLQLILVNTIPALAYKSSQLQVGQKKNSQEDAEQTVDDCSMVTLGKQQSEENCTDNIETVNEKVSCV
Chain of D(1B) dopamine receptor (P21918 whole entry): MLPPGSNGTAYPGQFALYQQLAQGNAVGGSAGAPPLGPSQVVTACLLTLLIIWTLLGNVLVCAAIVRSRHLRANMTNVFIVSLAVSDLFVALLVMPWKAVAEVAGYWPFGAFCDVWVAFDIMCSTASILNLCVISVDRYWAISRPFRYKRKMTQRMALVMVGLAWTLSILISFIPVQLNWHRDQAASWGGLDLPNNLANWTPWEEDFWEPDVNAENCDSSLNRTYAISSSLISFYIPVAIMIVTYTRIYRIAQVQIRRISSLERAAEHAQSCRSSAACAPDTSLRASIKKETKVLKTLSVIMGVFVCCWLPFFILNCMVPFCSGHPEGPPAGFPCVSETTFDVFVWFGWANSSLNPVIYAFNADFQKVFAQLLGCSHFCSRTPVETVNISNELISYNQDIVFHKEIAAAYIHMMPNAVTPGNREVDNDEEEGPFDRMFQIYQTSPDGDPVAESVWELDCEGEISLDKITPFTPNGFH
Chain of D(2) dopamine receptor (P14416 whole entry): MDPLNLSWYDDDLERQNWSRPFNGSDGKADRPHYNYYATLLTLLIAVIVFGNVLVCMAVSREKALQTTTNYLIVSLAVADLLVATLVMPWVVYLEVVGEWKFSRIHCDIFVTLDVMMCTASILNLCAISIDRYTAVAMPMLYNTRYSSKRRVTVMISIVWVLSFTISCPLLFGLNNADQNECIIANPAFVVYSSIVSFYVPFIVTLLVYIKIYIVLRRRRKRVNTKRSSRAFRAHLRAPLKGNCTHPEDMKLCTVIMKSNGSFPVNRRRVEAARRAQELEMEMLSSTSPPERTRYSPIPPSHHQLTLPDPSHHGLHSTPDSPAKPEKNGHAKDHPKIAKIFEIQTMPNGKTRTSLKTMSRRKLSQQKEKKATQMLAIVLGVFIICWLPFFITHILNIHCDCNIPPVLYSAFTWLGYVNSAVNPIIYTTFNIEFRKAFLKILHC
Chain of Serotonin 4 (5-HT4) receptor (Q6Q253 whole entry): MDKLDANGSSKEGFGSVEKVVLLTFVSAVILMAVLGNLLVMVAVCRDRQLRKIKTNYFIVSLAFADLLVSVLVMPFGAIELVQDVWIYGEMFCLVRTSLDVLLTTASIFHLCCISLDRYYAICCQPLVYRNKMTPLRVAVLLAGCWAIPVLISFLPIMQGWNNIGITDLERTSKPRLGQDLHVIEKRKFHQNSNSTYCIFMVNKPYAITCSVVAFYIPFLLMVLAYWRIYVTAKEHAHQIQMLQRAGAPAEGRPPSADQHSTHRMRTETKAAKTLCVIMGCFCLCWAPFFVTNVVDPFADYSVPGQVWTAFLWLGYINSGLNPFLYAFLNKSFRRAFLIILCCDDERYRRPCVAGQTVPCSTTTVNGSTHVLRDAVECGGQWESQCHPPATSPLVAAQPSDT
Chain of D(1A) dopamine receptor (P21728 whole entry): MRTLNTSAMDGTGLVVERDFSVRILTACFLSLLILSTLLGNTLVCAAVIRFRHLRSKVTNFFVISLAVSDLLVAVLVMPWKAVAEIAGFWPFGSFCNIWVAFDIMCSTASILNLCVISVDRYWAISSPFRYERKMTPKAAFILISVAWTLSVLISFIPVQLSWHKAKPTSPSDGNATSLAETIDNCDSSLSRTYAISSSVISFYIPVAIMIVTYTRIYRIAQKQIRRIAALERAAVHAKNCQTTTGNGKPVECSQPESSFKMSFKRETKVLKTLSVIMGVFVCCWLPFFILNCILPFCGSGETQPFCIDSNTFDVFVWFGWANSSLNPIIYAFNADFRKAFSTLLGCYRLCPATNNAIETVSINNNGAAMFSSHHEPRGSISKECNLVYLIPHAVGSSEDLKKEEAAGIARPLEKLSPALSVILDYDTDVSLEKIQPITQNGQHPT

What is called Ki is the dissociation constant of the complex between target and ligand, obtained from inhibition or displacement. The low end stands for a stronger hold on the target, the high end for a looser hold on the target. In general, ED50 refers to the midpoint of the dose-response relation. Regarding `COc1ccccc1N1CCC(CNCC2COc3ccc(Cl)cc3O2)CC1` (stereo not drawn), the inhibition constant Ki at D(1A) dopamine receptor was greater than 1 µM; in [1], greater than 1 µM; at Histamine H1 receptor, greater than 1 µM; at D(2) dopamine receptor it was 0.0132 µM; in assay [2], 0.053 µM; in assay [3], 0.181 µM. Besides, the inhibition constant Ki in [4] is greater than 0.5 µM; at D(3) dopamine receptor it was 0.0016 µM; on D(1B) dopamine receptor, greater than 1 µM; in assay [5], greater than 0.5 µM; in assay [6], greater than 1 µM; in [7], 0.0036 µM. In the assay on Rattus norvegicus, this molecule displayed an ED50 of 188 mg/kg.

Values taken from ChEMBL document CHEMBL1132360, “N-Substituted (2,3-dihydro-1,4-benzodioxin-2-yl)methylamine derivatives as D(2) antagonists/5-HT(1A) partial agonists with potential as atypical antipsychotic agents” (J Med Chem, 1999).
